Experimental data from BindingDB's records for doi:10.1021/acs.jmedchem.9b01313 (Anhui Medical University, 2019).

Target: Hypoxia-inducible factor 1-alpha (Homo sapiens, UniProt Q16665)
Experiment: Inhibition of HIF1alpha transcriptional activity in hypoxia-induced human HCCLM3 cells co-transfected with luciferase reporter plasmid containing five copies of HREs and pRL-SV40 plasmid encoding Renilla luciferase incubated with compound under normoxia for 1 hr followed by hypoxia induction and measured after 24 hrs by HRE-dependent dual luciferase reporter gene assay
Method in brief: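 LM3 cells co-transfected with firefly luciferase reporter carrying five HRE copies plus pRL-SV40 Renilla plasmid; after transfection treated and kept under hypoxia; firefly luminescence normalized to Renilla. Single-point inhibition rate at 10 μM; IC50 for selected compounds.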

Chain of Hypoxia-inducible factor 1-alpha (Q16665 whole entry): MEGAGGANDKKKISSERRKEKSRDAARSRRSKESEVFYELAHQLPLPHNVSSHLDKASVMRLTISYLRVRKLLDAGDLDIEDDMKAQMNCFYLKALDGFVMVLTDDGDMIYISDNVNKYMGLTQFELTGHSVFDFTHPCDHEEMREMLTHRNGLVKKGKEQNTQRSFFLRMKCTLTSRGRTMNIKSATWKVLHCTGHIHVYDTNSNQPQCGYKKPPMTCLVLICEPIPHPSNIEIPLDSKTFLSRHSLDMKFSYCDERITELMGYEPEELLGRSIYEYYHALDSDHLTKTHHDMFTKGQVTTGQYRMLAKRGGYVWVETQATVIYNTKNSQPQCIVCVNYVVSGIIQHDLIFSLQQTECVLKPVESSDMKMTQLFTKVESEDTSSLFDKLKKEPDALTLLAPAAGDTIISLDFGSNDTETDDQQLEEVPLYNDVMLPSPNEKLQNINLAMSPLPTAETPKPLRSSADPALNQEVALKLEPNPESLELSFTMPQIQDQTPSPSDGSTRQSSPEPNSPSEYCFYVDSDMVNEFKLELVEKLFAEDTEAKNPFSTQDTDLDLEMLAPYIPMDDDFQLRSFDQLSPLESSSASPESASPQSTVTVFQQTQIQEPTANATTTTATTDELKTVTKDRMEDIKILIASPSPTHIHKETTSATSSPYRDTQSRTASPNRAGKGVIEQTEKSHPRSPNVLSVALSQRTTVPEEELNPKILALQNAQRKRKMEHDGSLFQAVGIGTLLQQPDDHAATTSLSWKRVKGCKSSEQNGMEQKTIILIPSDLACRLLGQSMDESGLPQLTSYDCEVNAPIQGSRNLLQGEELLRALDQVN

O=C(NCCc1ccccc1F)c1ccc(-c2ccoc2)cn1
IC50: 4.24 µM

Nc1ccc(CCNC(=O)c2ccc(-c3ccccc3)cn2)cc1
IC50: 11.6 µM

O=C(NCCc1ccccc1F)c1ccc(-c2cccs2)cn1
IC50: 2.48 µM

Cc1nc(C(=O)NCCc2ccccc2)cs1
IC50: 55.7 µM

O=C(NCCc1ccccc1F)c1ccc(-c2ccsc2)cn1
IC50: 1.41 µM

O=C(NCCc1ccccc1Cl)c1ccc(-c2ccccc2)cn1
IC50: 9.84 µM

COc1ccccc1-c1ccc(C(=O)NCCc2ccccc2F)nc1
IC50: 0.32 µM

O=C(NCCc1ccncc1)c1nccc(-c2ccccc2)n1
IC50: 10 µM

O=C(NCCc1ccccc1Cl)c1ccc(-c2ccccc2)cc1
IC50: 2.87 µM

O=C(NCCc1ccccc1F)c1ccc(-c2ccccc2F)cn1
IC50: 2.16 µM

O=C(NCCc1ccccc1F)c1ccc(-c2ccccc2)cn1
IC50: 0.93 µM

O=C(NCCc1cccc(Cl)c1)c1ccc(-c2ccccc2)cn1
IC50: 9.84 µM

COC(=O)c1ccc(O)c(NC(=O)COc2ccc(C34CC5CC(CC(C5)C3)C4)cc2)c1
IC50: 3.08 µM

O=C(NCCc1ccccc1)c1ccc(-c2ccccc2)cn1
IC50: 4.56 µM

O=C(NCCc1ccncc1)c1nnc(-c2ccccc2)o1
IC50: 7.32 µM

N#Cc1ccccc1-c1ccc(C(=O)NCCc2ccccc2F)nc1
IC50: 8.53 µM

O=C(NCCc1ccncc1)c1ccc(-c2ccccc2)cn1
IC50: 13.8 µM
